Measured values as given in ChEMBL document CHEMBL4373637, “Synthesis of bicyclic 1,4-thiazepines as novel anti-Trypanosoma brucei brucei agents” (Medchemcomm, 2019).

Experiments:
[1] = test system: Trypanosoma brucei brucei; experiment: Antitrypanosomal activity against Trypanosoma brucei brucei 427 assessed as parasite death at 30 uM after 24 hrs by PI-staining based flow cytometry analysis relative to control; assay type: functional
How it was run: (§1)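 Bloodstream-form T. b. brucei strain 427 grown in HMI-9 with 10% FBS at 37 °C and 5% CO2. Exponential-phase parasites were seeded at 5 x 10⁵/mL and given compound from DMSO stocks, alongside 1% DMSO and nifurtimox control wells. After 24 h, aliquots were diluted into PBS with 1% glucose (pH 7.4) and propidium iodide and counted by flow cytometry (ex 488 nm). Viability (%) = 100 × cells treated / cells in DMSO control.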

[2] = test system: Trypanosoma brucei brucei; experiment: Antitrypanosomal activity against Trypanosoma brucei brucei 427 assessed as parasite death at 5 uM after 24 hrs by PI-staining based flow cytometry analysis relative to control; assay type: functional; how it was run: as §1
[3] = test system: Trypanosoma brucei brucei; experiment: Antitrypanosomal activity against Trypanosoma brucei brucei 427 assessed as parasite death after 24 hrs by PI-staining based flow cytometry analysis; assay type: functional, organism-based; conditions: Trypanosoma brucei, 427, 24 h
How it was run: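 Bloodstream-form T. b. brucei 427, cell line 449, carrying a redox biosensor, grown in HMI-9 with 10% FBS at 37 °C and 5% CO2. Exponential-phase cells at 5 x 10^5/mL were exposed to compound for 24 h; the control was 1% DMSO. Cells were then diluted into PBS with 1% glucose (pH 7.4) and propidium iodide, and analysed by flow cytometry (ex 488 nm). Viability was expressed as % of DMSO-control cell number.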

[4] = test system: Nippostrongylus brasiliensis; experiment: Antiparasitic activity against Nippostrongylus brasiliensis L4 assessed as parasite death at 20 uM relative to control; assay type: functional
[5] = test system: J774; experiment: Cytotoxicity against mouse J774 cells assessed as reduction in cell viability after 24 hrs by WST-1 assay; assay type: cell-based; conditions: J774, 24 h
How it was run: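 Mouse J774 macrophages grown in DMEM with 10% FCS at 37 °C and 5% CO2. Viability was read with WST-1 at 6 concentrations, in triplicate, and expressed relative to the DMSO-treated control.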

[6] = target: T1, Thioredoxin glutathione reductase (Echinococcus granulosus) (UniProt Q869D7); experiment: Inhibition of wild type recombinant Echinococcus granulosus TGR at 50 uM preincubated for NADPH followed by compound addition and measured after 3 mins by spectrophotometric analysis relative to control
T1 sequence (whole entry): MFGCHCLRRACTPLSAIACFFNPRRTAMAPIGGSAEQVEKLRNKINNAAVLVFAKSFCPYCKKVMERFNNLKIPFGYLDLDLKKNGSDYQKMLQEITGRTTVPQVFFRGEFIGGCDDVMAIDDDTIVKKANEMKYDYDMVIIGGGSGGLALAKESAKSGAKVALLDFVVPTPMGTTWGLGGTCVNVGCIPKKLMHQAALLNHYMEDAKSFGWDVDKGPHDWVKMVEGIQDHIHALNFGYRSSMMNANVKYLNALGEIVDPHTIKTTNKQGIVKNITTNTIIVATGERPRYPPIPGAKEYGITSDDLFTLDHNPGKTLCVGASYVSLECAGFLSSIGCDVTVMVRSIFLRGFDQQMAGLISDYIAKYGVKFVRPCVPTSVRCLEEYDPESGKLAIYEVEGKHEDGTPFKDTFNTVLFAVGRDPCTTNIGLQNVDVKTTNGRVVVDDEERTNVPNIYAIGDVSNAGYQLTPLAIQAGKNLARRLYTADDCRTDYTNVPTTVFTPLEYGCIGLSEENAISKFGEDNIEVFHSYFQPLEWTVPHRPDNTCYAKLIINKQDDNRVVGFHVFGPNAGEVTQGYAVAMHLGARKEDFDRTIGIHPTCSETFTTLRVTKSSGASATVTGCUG
How it was run: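 Recombinant wild-type E. granulosus TGR (1 nM) in 50 mM phosphate, 1 mM EDTA, pH 7, with 100 µM NADPH. Enzyme was preincubated for 3 min with NADPH and inhibitor at 50 µM (from a 100 mM DMSO stock). The reaction was started with 5 mM DTNB, and TNB formation was followed at 412 nm for 3 min. Runs were in duplicate, with controls lacking enzyme and lacking inhibitor.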

[7] = Selectivity index, ratio of EC50 for mouse J774 cells to EC50 for antitrypanosomal activity against Trypanosoma brucei brucei 427; assay type: toxicity; conditions: read-out: Ratio EC50
[8] = test system: Caenorhabditis elegans; experiment: Antiparasitic activity against Caenorhabditis elegans assessed as inhibition of parasite motility at 100 uM after 17.5 hrs by motility assay relative to control; assay type: functional
How it was run: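 About 80 synchronized L4 worms per well in K buffer with 0.015% BSA. Motility was first recorded for 30 min to set 100%. Compound was then added at 100 µM in 1% DMSO, and motility was tracked automatically for 17.5 h. Mean motility at the final time was compared with 1% DMSO control wells. Eight replicates.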

Row | Compound | Activity [1] | Activity [2] | EC50 [3] | Activity [4] | EC50 [5] | inhibition [6] | selectivity ratio [7] | inhibition at 100 µM [8]
1 | O=C(OCc1c(-c2ccccc2)no[n+]1[O-])C1=C(C(=O)OCc2c(-c3ccccc3)no[n+]2[O-])C2CSC(CS1)N2Cc1ccccc1 (stereo not drawn) | 23.3% | 12.2% |  |  |  |  |  | 
2 | CCOC(=O)C1=C(C(=O)OCC)C2CSC(CS1)N2Cc1ccc(F)cc1 (stereo not drawn) | 99.4% | 12.7% | 17.8 µM | 47.6% | 64.4 µM | 41% | 3.6 | 26%
3 | CCCSc1ccc2[nH]c(NC(=O)OC)nc2c1 [ALBENDAZOLE] |  |  |  | 100% |  |  |  | 
4 | O=C(OCc1c(-c2ccccc2)no[n+]1[O-])C1=C(C(=O)c2ccc(Cl)cc2)C2CSC(CS1)N2Cc1ccccc1 (stereo not drawn) | 97.7% | 89.4% | 2.5 µM |  | 3.1 µM | 0% | 1.2 | 
5 | CC1CS(=O)(=O)CCN1/N=C/c1ccc([N+](=O)[O-])o1 (stereo not drawn) [NIFURTIMOX] |  |  |  |  | 150 µM |  | 10 | 
6 | COC(=O)C1=C(C(=O)c2ccc(Cl)cc2)C2CSC(CS1)N2CCO (stereo not drawn) | 3.6% | 1.8% |  | 20.6% |  | 0% |  | 18%
7 | COC(=O)C1=C(C(=O)c2ccc(Cl)cc2)C2CSC(CS1)N2Cc1ccc(OC)cc1 (stereo not drawn) | 95.9% | 0% | 16.4 µM | 27.6% | 9.7 µM | 29% | 0.6 | 3%
8 | COC(=O)C1=C(C(=O)c2ccc(Cl)cc2)C2CSC(CS1)N2Cc1ccccc1 (stereo not drawn) | 57.5% | 3.4% |  | 20.5% |  | 0% |  | 51%
9 | CCOC(=O)C1=C(C(=O)OCC)C2CSC(CS1)N2CCCC(=O)OCc1c(-c2ccccc2)no[n+]1[O-] (stereo not drawn) | 97.8% | 60.4% | 2.8 µM |  | > 200 µM | 0% | > 71 | 22%
10 | CCOC(=O)C1=C(C(=O)OCC)C2CSC(CS1)N2Cc1ccc(Cl)cc1 (stereo not drawn) | 97.3% | 2.4% | 8 µM | 17.1% | > 200 µM | 0% | > 25 | 37%
11 | CCOC(=O)C1=C(C(=O)OCC)C2CSC(CS1)N2Cc1ccc(OC)cc1 (stereo not drawn) | 97.7% | 3% | 18 µM | 13.8% | > 200 µM | 36% | > 11 | 50%
12 | CCOC(=O)C1=C(C(=O)OCC)C2CSC(CS1)N2Cc1ccccc1 (stereo not drawn) | 98.8% | 3.5% | 18.9 µM | 5.9% | 200 µM | 0% | 10 | 20%
